# From ChEMBL document CHEMBL3259714, “Pyrazolo[4,3-e][1,2,4]triazine sulfonamides as carbonic anhydrase inhibitors with antitumor activity” (Bioorg Med Chem, 2014)
# pIC50, pKi: −log10 of the molar value.
# What was measured:
# [1] = biological target: Carbonic anhydrase 1 (Homo sapiens, UniProt P00915); assay: Inhibition of human carbonic anhydrase 1-mediated CO2 hydration preincubated for 15 mins by stopped-flow assay
# [2] = biological target: Carbonic anhydrase 2 (Homo sapiens, UniProt P00918); assay: Inhibition of human carbonic anhydrase 2-mediated CO2 hydration preincubated for 15 mins by stopped-flow assay
# [3] = biological target: Carbonic anhydrase 9 (Homo sapiens, UniProt Q16790); assay: Inhibition of human carbonic anhydrase 9-mediated CO2 hydration preincubated for 15 mins by stopped-flow assay
# [4] = biological target: Carbonic anhydrase 12 (Homo sapiens, UniProt O43570); assay: Inhibition of human carbonic anhydrase 12-mediated CO2 hydration preincubated for 15 mins by stopped-flow assay
# [5] = tested on: MCF7; assay: Cytostatic activity against human MCF7 cells assessed as inhibition of DNA synthesis after 24 hrs by [3H]thymidine incorporation assay; type: functional, cell-based
# In short: (§1)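 Cells kept in DMEM with 10% FBS and penicillin/streptomycin at 37 °C. Seeded in 6-well plates and grown to about 80% confluency, in DMEM without phenol red with 10% CPSR1. Exposed to a range of concentrations plus 0.5 μCi [³H]-thymidine for 24 h at 37 °C. Cells trypsinized and washed with cold PBS until wash dpm matched the reagent control. Uptake counted by liquid scintillation as dpm/well. IC50 is mean ± S.D. of four independent experiments.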
# [6] = tested on: MDA-MB-231; assay: Cytostatic activity against human MDA-MB-231 cells assessed as inhibition of DNA synthesis after 24 hrs by [3H]thymidine incorporation assay; type: functional, cell-based; in short: as §1
# [7] = tested on: MCF7; assay: Inhibition of collagen synthesis in human MCF7 cells assessed as 5-[3H]-proline incorporation into proteins susceptible to action of bacterial collagenase after 24 hrs; type: functional, cell-based
# In short: (§2)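 Cells labelled 24 h in growth medium with 5-[³H]proline (5 μCi/mL, 28 Ci/mmol) at a range of compound concentrations. Collagen share of incorporated label found by digesting proteins with purified Clostridium histolyticum collagenase (Peterkofsky method). Cell and medium fractions combined. IC50 is the mean ± S.D. of three independent experiments run in duplicate.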
# [8] = tested on: MDA-MB-231; assay: Inhibition of collagen synthesis in human MDA-MB-231 cells assessed as 5-[3H]-proline incorporation into proteins susceptible to action of bacterial collagenase after 24 hrs; type: functional, cell-based; in short: as §2
# [9] = tested on: MCF7; assay: Cytotoxicity against human MCF7 cells assessed as growth inhibition after 24 hrs by MTT assay; type: functional, cell-based; details: for pIC50: MCF7, 24 h
# In short: (§3)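 Confluent cells in 6-well plates treated 24 h with a range of concentrations, then washed with PBS. MTT (0.5 mg/ml in PBS) added for 4 h at 37 °C, 5% CO₂. Dye dissolved in 0.1 mol/l HCl in isopropanol and read at 570 nm. Viability given as % of untreated control, run in triplicate. IC50 taken from dose-response curves as 50% viable cells versus control.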
# [10] = tested on: MDA-MB-231; assay: Cytotoxicity against human MDA-MB-231 cells assessed as growth inhibition after 24 hrs by MTT assay; type: functional, cell-based; details: for pIC50: MDA-MB-231, 24 h; in short: as §3
# Carbonic anhydrase 1, sequence (P00915 whole entry): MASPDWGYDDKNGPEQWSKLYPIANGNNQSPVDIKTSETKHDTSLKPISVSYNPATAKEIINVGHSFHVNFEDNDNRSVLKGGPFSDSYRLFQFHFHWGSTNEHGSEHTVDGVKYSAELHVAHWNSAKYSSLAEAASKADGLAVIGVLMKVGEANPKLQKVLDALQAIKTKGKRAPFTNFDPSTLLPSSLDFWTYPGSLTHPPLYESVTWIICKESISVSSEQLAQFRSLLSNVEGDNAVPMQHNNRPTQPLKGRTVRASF
# Carbonic anhydrase 12, sequence (O43570 whole entry): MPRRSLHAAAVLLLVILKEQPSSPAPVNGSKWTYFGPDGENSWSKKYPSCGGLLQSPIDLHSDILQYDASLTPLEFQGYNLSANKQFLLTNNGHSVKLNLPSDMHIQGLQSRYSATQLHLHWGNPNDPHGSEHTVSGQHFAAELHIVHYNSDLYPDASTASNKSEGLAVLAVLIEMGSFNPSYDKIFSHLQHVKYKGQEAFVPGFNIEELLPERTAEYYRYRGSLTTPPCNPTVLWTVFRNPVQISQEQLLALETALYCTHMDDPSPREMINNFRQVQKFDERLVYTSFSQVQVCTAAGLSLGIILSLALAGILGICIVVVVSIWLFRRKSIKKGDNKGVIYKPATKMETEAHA
Compound,pKi [1],pKi [2],pKi [3],pKi [4],inhibition [5],inhibition [6],pIC50 [7],pIC50 [8],growth inhibition (GI) [9],pIC50 [9],growth inhibition (GI) [10],pIC50 [10],pIC50 [5],pIC50 [6]
Cc1nn(C)c2nnc(Nc3ccccc3)nc12,< 4.30,6.08,7.09,8.05,,,,,,,,,,
Cc1nn(C)c2nnc(Nc3ccc(S(=O)(=O)NCCN4CCOCC4)cc3)nc12,< 4.30,6.14,6.08,8.21,Dose-dependent effect,Dose-dependent effect,3.85,3.86,,,,,,
Cc1nn(C)c2nnc(Nc3ccc(S(=O)(=O)N4CCNCC4)cc3)nc12,< 4.30,6.15,< 4.30,8.24,Dose-dependent effect,Dose-dependent effect,3.76,3.74,,,,,,
Cc1nn(C)c2nnc(S(C)(=O)=O)nc12,< 4.30,6.11,7.05,8.18,,,,,,,,,,
CCOc1ccc(S(=O)(=O)N2CCCCC2)cc1-c1nnc2c(n1)c(C)nn2C,,,,,Dose-dependent effect,Dose-dependent effect,,,Dose-dependent effect,3.98,Dose-dependent effect,4.01,3.95,3.90
CCOc1ccc(S(=O)(=O)N2CCCC2)cc1-c1nnc2c(n1)c(C)nn2C,,,,,Dose-dependent effect,Dose-dependent effect,,,Dose-dependent effect,3.95,Dose-dependent effect,3.92,3.89,3.80
Cc1nn(C)c2nnc(Nc3ccc(S(=O)(=O)N4CCCC4)cc3)nc12,< 4.30,8.20,6.19,8.09,Dose-dependent effect,Dose-dependent effect,< 3.70,< 3.70,,,,,,
Cc1nn(C)c2nnc(Nc3ccc(S(=O)(=O)NCCO)cc3)nc12,< 4.30,6.11,7.58,8.12,Dose-dependent effect,Dose-dependent effect,< 3.70,< 3.70,,,,,,
CCOc1ccc(S(=O)(=O)N2CCOCC2)cc1-c1nnc2c(n1)c(C)nn2C,,,,,Dose-dependent effect,Dose-dependent effect,,,Dose-dependent effect,3.74,Dose-dependent effect,3.72,3.83,3.80
Cc1nn(C)c2nnc(Nc3ccc(S(=O)(=O)N4CCN(C)CC4)cc3)nc12,< 4.30,6.18,< 4.30,8.28,Dose-dependent effect,Dose-dependent effect,4.33,4.24,,,,,,
CCOc1ccc(S(=O)(=O)NCCN)cc1-c1nnc2c(n1)c(C)nn2C,,,,,Dose-dependent effect,Dose-dependent effect,,,Dose-dependent effect,3.72,Dose-dependent effect,< 3.70,< 3.70,3.70
CCOc1ccc(S(=O)(=O)N2CCN(C)CC2)cc1-c1nnc2c(n1)c(C)nn2C,,,,,Dose-dependent effect,Dose-dependent effect,,,Dose-dependent effect,3.96,Dose-dependent effect,3.94,3.85,3.82
Cc1nn(C)c2nnc(Nc3ccc(S(=O)(=O)N4CCOCC4)cc3)nc12,,,,,Dose-dependent effect,Dose-dependent effect,< 3.70,< 3.70,,,,,,
Cc1nn(C)c2nnc(Nc3ccc(S(N)(=O)=O)cc3)nc12,6.57,8.10,7.36,8.10,,,,,,,,,,
CCOc1ccc(S(=O)(=O)N2CCCNCC2)cc1-c1nnc2c(n1)c(C)nn2C,,,,,Dose-dependent effect,Dose-dependent effect,,,Dose-dependent effect,3.91,Dose-dependent effect,3.89,3.89,3.94
CCOc1ccc(S(=O)(=O)NCCN2CCOCC2)cc1-c1nnc2c(n1)c(C)nn2C,,,,,Dose-dependent effect,Dose-dependent effect,,,Dose-dependent effect,3.88,Dose-dependent effect,3.87,3.84,3.81
CCOc1ccc(S(=O)(=O)NCCO)cc1-c1nnc2c(n1)c(C)nn2C,,,,,Dose-dependent effect,Dose-dependent effect,,,Dose-dependent effect,< 3.70,Dose-dependent effect,< 3.70,< 3.70,< 3.70
CCOc1ccc(S(=O)(=O)N2CCNCC2)cc1-c1nnc2c(n1)c(C)nn2C,,,,,Dose-dependent effect,Dose-dependent effect,,,Dose-dependent effect,3.76,Dose-dependent effect,3.74,3.82,3.79
Cc1nn(C)c2nnc(Nc3ccc(S(=O)(=O)NCCN)cc3)nc12,< 4.30,7.21,7.63,8.15,Dose-dependent effect,Dose-dependent effect,3.95,4.02,,,,,,
Cc1nn(C)c2nnc(Nc3ccc(S(=O)(=O)N4CCCNCC4)cc3)nc12,< 4.30,6.04,< 4.30,8.23,Dose-dependent effect,Dose-dependent effect,3.88,3.87,,,,,,
O=C(O)CCCc1ccc(N(CCCl)CCCl)cc1 [CHLORAMBUCIL],,,,,Dose-dependent effect,Dose-dependent effect,4.28,4.14,Dose-dependent effect,,Dose-dependent effect,,,
Cc1nn(C)c2nnc(Nc3ccc(S(=O)(=O)N4CCCCC4)cc3)nc12,< 4.30,6.31,< 4.30,8.21,Dose-dependent effect,Dose-dependent effect,3.79,3.84,,,,,,
